# Experimental data: ChEMBL document CHEMBL5030510, “Designed β-Hairpins Inhibit LDH5 Oligomerization and Enzymatic Activity” (J Med Chem, 2021)
# pIC50: −log10 of the molar value. The source made the active and inactive calls. The calls are words filed in the database; no cut-off is given here. Where a SMILES comes first, the peptide text is derived from it. Bridges are numbered along the chain shown (N, C = ends).
# Molecular target: T1, L-lactate dehydrogenase A chain (Homo sapiens, UniProt P00338)
# Experiment: Binding affinity to recombinant full length N-terminal His-tagged human LDHA expressed in Escherichia coli assessed as reduction in fluorecence recovery measured after 2 hrs by tryptophan fluorescence emission assay
# Procedure, shortened: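 Intrinsic Trp fluorescence: 4 µM LDHA (stock) dissociated 2 min in 0.1 M glycine pH 2.5, then peptide added in 0.25 M phosphate pH 7.6, 1 mM EDTA. No-LDHA blank subtracted. Zero set at pH 2.5 and maximum at the pH 2.5→7.4 control. LDH5 final 0.6 µM.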
row,Activity,Compound
1,Dose-Dependent Effect,"CC[C@H](C)[C@@H]1NC(=O)CNC(=O)[C@H](CCCNC(=N)N)NC(=O)[C@H](Cc2ccc(O)cc2)NC(=O)[C@@H]2CSSC[C@H](NC1=O)C(=O)N[C@@H](C(C)C)C(=O)N[C@@H]([C@@H](C)O)C(=O)N[C@@H](Cc1ccc(O)cc1)C(=O)N[C@H](C(=O)N[C@@H](CCCNC(=N)N)C(=O)NCC(=O)N[C@@H](CCCNC(=N)N)C(=O)O)CSSC[C@H](NC(=O)CN)C(=O)N[C@@H](CCCNC(=N)N)C(=O)N[C@@H](CCCNC(=N)N)C(=O)N[C@@H](CC(C)C)C(=O)N2 (H-GCRRLCYRGICVTYCRGR-OH; disulfide 2-15, 6-11)"
2,inactive,"CC(C)C[C@@H]1NC(=O)[C@H](CCCNC(=N)N)NC(=O)[C@H](CCCNC(=N)N)NC(=O)[C@@H](NC(=O)CN)CSSC[C@@H](C(=O)N[C@@H](CCCNC(=N)N)C(=O)NCC(=O)N[C@@H](CCCNC(=N)N)C(=O)O)NC(=O)[C@H](C(C)C)NC(=O)[C@H]([C@@H](C)O)NC(=O)[C@H](Cc2ccccc2)NC(=O)[C@@H]2CSSC[C@H](NC1=O)C(=O)N[C@@H](CC(=O)O)C(=O)N[C@@H](CCCNC(=N)N)C(=O)N[C@@H](Cc1ccccc1)C(=O)N[C@@H](C)C(=O)N2 (H-GCRRLCDRFACFTVCRGR-OH; disulfide 2-15, 6-11)"

# Molecular target: T1, L-lactate dehydrogenase A chain
# Experiment: Inhibition of recombinant full length N-terminal His-tagged human LDHA expressed in Escherichia coli using pyruvate as substrate and NADH as cofactor incubated for 2 hrs by fluorescence assay
# Procedure, shortened: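 Reassociation activity assay: 900 nM LDHA stock in phosphate pH 7.4/EDTA/0.05% BSA, acidified 2 min with glycine pH 2.5/BSA. Peptide added in 0.25 M phosphate pH 7.6 and incubated 2 h at RT. Aliquot diluted, then pyruvate (3 mM final) and NADH (0.3 mM final) added. IC50 from dose-response fit.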
row,pIC50,Compound
1,4.61,"CC[C@H](C)[C@@H]1NC(=O)CNC(=O)[C@H](CCCNC(=N)N)NC(=O)[C@H](Cc2ccc(O)cc2)NC(=O)[C@@H]2CSSC[C@H](NC1=O)C(=O)N[C@@H](C(C)C)C(=O)N[C@@H]([C@@H](C)O)C(=O)N[C@@H](Cc1ccc(O)cc1)C(=O)N[C@H](C(=O)N[C@@H](CCCNC(=N)N)C(=O)NCC(=O)N[C@@H](CCCNC(=N)N)C(=O)O)CSSC[C@H](NC(=O)CN)C(=O)N[C@@H](CCCNC(=N)N)C(=O)N[C@@H](CCCNC(=N)N)C(=O)N[C@@H](CC(C)C)C(=O)N2 (H-GCRRLCYRGICVTYCRGR-OH; disulfide 2-15, 6-11)"
2,4.56,CC(C)C[C@@H]1NC(=O)[C@H](CCCNC(=N)N)NC(=O)[C@H](CCCNC(=N)N)NC(=O)[C@@H](NC(=O)CN)CSSC[C@@H](C(=O)N[C@@H](CCCNC(=N)N)C(=O)NCC(=O)N[C@@H](CCCNC(=N)N)C(=O)O)NC(=O)[C@H](C(C)C)NC(=O)[C@H](CC(C)C)NC(=O)[C@H](CC(=O)O)NC(=O)[C@@H]2CSSC[C@H](NC1=O)C(=O)N[C@@H](Cc1ccc(O)cc1)C(=O)N[C@@H](CCCCN)C(=O)N[C@@H](CCC(N)=O)C(=O)N[C@@H](CCCNC(=N)N)C(=O)N2
3,< 4.40,CC(C)C[C@@H]1NC(=O)[C@H](CCCNC(=N)N)NC(=O)[C@H](CCCNC(=N)N)NC(=O)[C@@H](NC(=O)CN)CSSC[C@@H](C(=O)N[C@@H](CCCNC(=N)N)C(=O)NCC(=O)N[C@@H](CCCNC(=N)N)C(=O)O)NC(=O)[C@H](C(C)C)NC(=O)[C@H]([C@@H](C)O)NC(=O)[C@H](Cc2ccccc2)NC(=O)[C@@H]2CSSC[C@H](NC1=O)C(=O)N[C@@H]([C@@H](C)O)C(=O)NCC(=O)N[C@@H](CCC(N)=O)C(=O)N[C@@H](CCCNC(=N)N)C(=O)N2
4,4.38,CC(C)C[C@@H]1NC(=O)[C@H](CCCNC(=N)N)NC(=O)[C@H](CCCNC(=N)N)NC(=O)[C@@H](NC(=O)CN)CSSC[C@@H](C(=O)N[C@@H](CCCNC(=N)N)C(=O)NCC(=O)N[C@@H](CCCNC(=N)N)C(=O)O)NC(=O)[C@H](C(C)C)NC(=O)[C@H](CCC(N)=O)NC(=O)[C@H](CCCNC(=N)N)NC(=O)[C@@H]2CSSC[C@H](NC1=O)C(=O)N[C@@H](Cc1ccc(O)cc1)C(=O)N[C@@H](CCCCN)C(=O)N[C@@H](CCC(N)=O)C(=O)NCC(=O)N2
5,4.98,CC(C)C[C@@H]1NC(=O)[C@H](CCCNC(=N)N)NC(=O)[C@H](CCCNC(=N)N)NC(=O)[C@@H](NC(=O)CN)CSSC[C@@H](C(=O)N[C@@H](CCCNC(=N)N)C(=O)NCC(=O)N[C@@H](CCCNC(=N)N)C(=O)O)NC(=O)[C@H](C(C)C)NC(=O)[C@H]([C@@H](C)O)NC(=O)[C@H](Cc2ccccc2)NC(=O)[C@@H]2CSSC[C@H](NC1=O)C(=O)N[C@@H](CC(=O)O)C(=O)N[C@@H](CCCNC(=N)N)C(=O)N[C@@H](Cc1ccccc1)C(=O)N[C@@H](Cc1c[nH]c3ccccc13)C(=O)N2
6,< 4.40,CC[C@H](C)[C@@H]1NC(=O)[C@H](Cc2ccc(O)cc2)NC(=O)[C@H](CC(N)=O)NC(=O)[C@@H]2CSSC[C@H](NC(=O)[C@H](CC(C)C)NC(=O)[C@H](CCCNC(=N)N)NC(=O)[C@H](CCCNC(=N)N)NC(=O)[C@@H](NC(=O)CN)CSSC[C@@H](C(=O)N[C@@H](CCCNC(=N)N)C(=O)NCC(=O)N[C@@H](CCCNC(=N)N)C(=O)O)NC1=O)C(=O)N[C@@H](Cc1ccc(O)cc1)C(=O)N[C@@H](CCCCN)C(=O)N[C@@H](CCC(N)=O)C(=O)N[C@@H](CC(C)C)C(=O)N2
7,4.44,CC(C)C[C@@H]1NC(=O)[C@H](CCCNC(=N)N)NC(=O)[C@H](CCCNC(=N)N)NC(=O)[C@@H](NC(=O)CN)CSSC[C@@H](C(=O)N[C@@H](CCCNC(=N)N)C(=O)NCC(=O)N[C@@H](CCCNC(=N)N)C(=O)O)NC(=O)[C@H](Cc2ccc(O)cc2)NC(=O)[C@H]([C@@H](C)O)NC(=O)[C@H](C(C)C)NC(=O)[C@@H]2CSSC[C@H](NC1=O)C(=O)N[C@@H](Cc1ccc(O)cc1)C(=O)N[C@@H](CCCCN)C(=O)N[C@@H](CCC(N)=O)C(=O)N[C@@H](CCCNC(=N)N)C(=O)N2
8,4.62,CC(C)C[C@@H]1NC(=O)[C@H](CCCNC(=N)N)NC(=O)[C@H](CCCNC(=N)N)NC(=O)[C@@H](NC(=O)CN)CSSC[C@@H](C(=O)N[C@@H](CCCNC(=N)N)C(=O)NCC(=O)N[C@@H](CCCNC(=N)N)C(=O)O)NC(=O)[C@H](C(C)C)NC(=O)[C@H]([C@@H](C)O)NC(=O)[C@H](Cc2ccccc2)NC(=O)[C@@H]2CSSC[C@H](NC1=O)C(=O)N[C@@H](Cc1ccc(O)cc1)C(=O)N[C@@H](CCCCN)C(=O)N[C@@H](CCC(N)=O)C(=O)N[C@@H](CCCNC(=N)N)C(=O)N2

# Further lines, the compound ahead of its results:
row,Compound,pIC50
1,CC[C@H](C)[C@@H]1NC(=O)CNC(=O)[C@H](CCCNC(=N)N)NC(=O)[C@H](Cc2ccc(O)cc2)NC(=O)[C@@H]2CSSC[C@H](NC1=O)C(=O)N[C@@H](Cc1ccc(O)cc1)C(=O)N[C@@H](CCCNC(=N)N)C(=O)N[C@@H](CCCNC(=N)N)C(=O)N[C@H](C(=O)N[C@@H](CCCNC(=N)N)C(=O)NCC(=O)O)CSSC[C@H](NC(=O)[C@H](Cc1c[nH]c3ccccc13)NC(=O)[C@@H](N)CCCCN)C(=O)N[C@@H](Cc1ccccc1)C(=O)N[C@@H](CCCNC(=N)N)C(=O)N[C@@H](C(C)C)C(=O)N2,4.54
2,CC(=O)N1CCC[C@H]1C(=O)N[C@H](C(=O)N[C@@H](CCC(N)=O)C(=O)N[C@@H](CCCNC(=N)N)C(=O)N[C@H](C(=O)NCC(N)=O)[C@@H](C)O)C(C)C,< 4.40
3,CC[C@H](C)[C@H](NC(=O)CNC(=O)[C@H](CC(N)=O)NC(=O)[C@H](CCC(N)=O)NC(C)=O)C(=O)N[C@@H](CO)C(=O)N[C@@H](CC(=O)O)C(=O)N[C@@H](CC(C)C)C(=O)N[C@H](C(=O)N[C@@H](CCCCN)C(N)=O)C(C)C,< 4.40
4,"CC(C)C[C@@H]1NC(=O)[C@H](CCCNC(=N)N)NC(=O)[C@H](CCCNC(=N)N)NC(=O)[C@@H](NC(=O)CN)CSSC[C@@H](C(=O)N[C@@H](CCCNC(=N)N)C(=O)NCC(=O)N[C@@H](CCCNC(=N)N)C(=O)O)NC(=O)[C@H](C(C)C)NC(=O)[C@H]([C@@H](C)O)NC(=O)[C@H](Cc2ccccc2)NC(=O)[C@@H]2CSSC[C@H](NC1=O)C(=O)N[C@@H](CC(=O)O)C(=O)N[C@@H](CCCNC(=N)N)C(=O)N[C@@H](Cc1ccccc1)C(=O)N[C@@H](C)C(=O)N2 (H-GCRRLCDRFACFTVCRGR-OH; disulfide 2-15, 6-11)",< 4.40
5,CC(C)C[C@@H]1NC(=O)[C@H](CCCNC(=N)N)NC(=O)[C@H](CCCNC(=N)N)NC(=O)[C@@H](NC(=O)CN)CSSC[C@@H](C(=O)N[C@@H](CCCNC(=N)N)C(=O)NCC(=O)N[C@@H](CCCNC(=N)N)C(=O)O)NC(=O)[C@H](C(C)C)NC(=O)[C@H]([C@@H](C)O)NC(=O)[C@H](Cc2ccccc2)NC(=O)[C@@H]2CSSC[C@H](NC1=O)C(=O)N[C@@H](Cc1c[nH]c3ccccc13)C(=O)N[C@@H](Cc1ccccc1)C(=O)N[C@@H](CCCNC(=N)N)C(=O)N[C@@H](Cc1ccc(O)cc1)C(=O)N2,5.35
6,CC(=O)NCC(=O)N[C@@H](CC(N)=O)C(=O)N[C@@H](Cc1ccc(O)cc1)C(=O)N[C@H](C(=O)N[C@@H](Cc1c[nH]c2ccccc12)C(=O)N[C@@H](CC(C)C)C(N)=O)[C@@H](C)O,< 4.40
